One assay deals with T1, Caspase-3 (Homo sapiens, UniProt P42574).
T1 sequence (P42574 whole entry): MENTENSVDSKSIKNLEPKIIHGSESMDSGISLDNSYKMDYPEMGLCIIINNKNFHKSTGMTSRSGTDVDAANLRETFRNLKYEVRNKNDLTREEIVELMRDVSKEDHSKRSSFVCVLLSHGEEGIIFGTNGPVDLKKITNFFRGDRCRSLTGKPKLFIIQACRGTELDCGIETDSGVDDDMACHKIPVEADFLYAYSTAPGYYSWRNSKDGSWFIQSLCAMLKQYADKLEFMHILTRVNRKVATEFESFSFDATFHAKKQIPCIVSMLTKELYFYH
Put plainly: Inhibition of human recombinant caspase 3 using Ac-DEVD-AMC substrate assessed as accumulation of cleaved fluorogenic product. The gist of the method: (§1)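 Inhibitor in DMSO (1−5%) at final 500 μM down to 5 pM in tenfold steps, preincubated 10 min. Peptide-AMC substrate then added (final 10 μM) and reacted 10 min at 37 °C. Released AMC read by fluorescence, excitation 360 nm, emission 460 nm.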

Another assay concerns the target T2, Caspase-7 (Homo sapiens, UniProt P55210).
T2 sequence (P55210 whole entry): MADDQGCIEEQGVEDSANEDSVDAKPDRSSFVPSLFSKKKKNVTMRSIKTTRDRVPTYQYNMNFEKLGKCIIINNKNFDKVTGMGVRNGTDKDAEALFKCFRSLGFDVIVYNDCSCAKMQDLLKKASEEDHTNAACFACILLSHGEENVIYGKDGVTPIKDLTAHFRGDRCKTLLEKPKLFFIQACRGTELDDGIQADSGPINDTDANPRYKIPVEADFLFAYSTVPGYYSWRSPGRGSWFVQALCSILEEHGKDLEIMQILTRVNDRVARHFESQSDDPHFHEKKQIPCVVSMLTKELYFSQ
Put plainly: Inhibition of human recombinant caspase 7 using Ac-DEVD-AMC substrate assessed as accumulation of cleaved fluorogenic product. The gist of the method:
as §1

A further assay addresses T3, Caspase-1 (Homo sapiens, UniProt P29466).
T3 sequence (P29466 whole entry): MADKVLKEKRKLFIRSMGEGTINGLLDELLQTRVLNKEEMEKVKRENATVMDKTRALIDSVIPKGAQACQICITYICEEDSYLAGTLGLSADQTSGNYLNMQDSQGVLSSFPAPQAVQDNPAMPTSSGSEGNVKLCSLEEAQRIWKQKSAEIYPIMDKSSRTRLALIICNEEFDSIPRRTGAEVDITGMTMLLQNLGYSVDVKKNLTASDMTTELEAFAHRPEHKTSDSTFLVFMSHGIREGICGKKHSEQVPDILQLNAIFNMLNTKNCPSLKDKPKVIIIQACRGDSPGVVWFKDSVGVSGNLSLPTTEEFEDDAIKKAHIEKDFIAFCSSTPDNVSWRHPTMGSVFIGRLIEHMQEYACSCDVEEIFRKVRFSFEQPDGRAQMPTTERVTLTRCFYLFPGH
Put plainly: Inhibition of human recombinant caspase 1 using Ac-YVAD-AMC substrate assessed as accumulation of cleaved fluorogenic product. The gist of the method:
as §1

The next assay addresses T4, Caspase-6 (Homo sapiens, UniProt P55212).
T4 sequence (P55212 whole entry): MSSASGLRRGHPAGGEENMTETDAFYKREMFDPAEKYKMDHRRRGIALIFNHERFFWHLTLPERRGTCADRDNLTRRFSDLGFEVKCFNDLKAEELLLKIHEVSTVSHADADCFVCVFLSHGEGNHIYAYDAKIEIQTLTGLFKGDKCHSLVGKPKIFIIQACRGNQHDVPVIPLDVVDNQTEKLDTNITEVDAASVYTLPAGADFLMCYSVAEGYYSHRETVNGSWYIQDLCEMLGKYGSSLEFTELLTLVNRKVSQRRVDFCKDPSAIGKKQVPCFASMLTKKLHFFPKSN
Briefly: Inhibition of human recombinant caspase 6 using Ac-VEID-AMC substrate assessed as accumulation of cleaved fluorogenic product. The gist of the method: as §1

Here are results for 23 compounds from ChEMBL document CHEMBL3352284, “Synthesis of 7-halogenated isatin sulfonamides: nonradioactive counterparts of caspase-3/-7 inhibitor-based potential radiopharmaceuticals for molecular imaging of apoptosis” (J Med Chem, 2014).

Usually IC50 stands for the midpoint of a concentration-inhibition curve. With `COC[C@@H]1CCCN1S(=O)(=O)c1cc(I)c2c(c1)C(=O)C(=O)N2`, the IC50 at Caspase-3 and on Caspase-7 was > 500000 nM in each case.
As to `COC[C@@H]1CCCN1S(=O)(=O)c1cc(I)c2c(c1)C(=O)C(=O)N2C`, the IC50 on Caspase-3 was 1190 nM; at Caspase-7 it was 10500 nM.
Consider `CCN1C(=O)C(=O)c2cc(S(=O)(=O)N3CCC[C@H]3COC)cc(I)c21`, for which the figures for the IC50 on Caspase-3 and on Caspase-7 were 210 nM and 20.1 nM, respectively.
Regarding `CCCN1C(=O)C(=O)c2cc(S(=O)(=O)N3CCC[C@H]3COC)cc(I)c21`, the results for the IC50 on Caspase-3 and at Caspase-7 were 124 nM and 42.4 nM, respectively.
On to `CCCCN1C(=O)C(=O)c2cc(S(=O)(=O)N3CCC[C@H]3COC)cc(I)c21`, for which the IC50 at Caspase-1 was > 500000 nM; at Caspase-3, 17.4 nM; on Caspase-6, > 500000 nM; on Caspase-7 it was 907 nM.
As to `COC[C@@H]1CCCN1S(=O)(=O)c1cc(I)c2c(c1)C(=O)C(=O)N2CCCF`, the IC50 at Caspase-1 is > 500000 nM; at Caspase-3, 20.1 nM; on Caspase-6 it was 28500 nM.
As for `COC[C@@H]1CCCN1S(=O)(=O)c1cc(I)c2c(c1)C(=O)C(=O)N2CCCCF`, the IC50 on Caspase-1 turned out to be 500000 nM; on Caspase-3, 50.7 nM; at Caspase-6, 500000 nM; at Caspase-7, 68.1 nM.
On to `COC[C@@H]1CCCN1S(=O)(=O)c1cc(I)c2c(c1)C(=O)C(=O)N2CCCCO`, for which the IC50 is 500000 nM at Caspase-1, 33.2 nM at Caspase-3, 500000 nM at Caspase-6 and 279 nM at Caspase-7.
`COC[C@@H]1CCCN1S(=O)(=O)c1cc(Br)c2c(c1)C(=O)C(=O)N2`: the IC50 on Caspase-3 and on Caspase-7 was > 500000 nM in each case.
As to `COC[C@@H]1CCCN1S(=O)(=O)c1cc(Br)c2c(c1)C(=O)C(=O)N2C`, the IC50 on Caspase-3 amounted to 353 nM; at Caspase-7 it was 553 nM.
In the case of `CCN1C(=O)C(=O)c2cc(S(=O)(=O)N3CCC[C@H]3COC)cc(Br)c21`, the IC50 on Caspase-3 stood at 133 nM.
Take `CCCN1C(=O)C(=O)c2cc(S(=O)(=O)N3CCC[C@H]3COC)cc(Br)c21`: the values for the IC50 at Caspase-3 and on Caspase-7 were 26.2 nM and 157 nM, respectively.
In the case of `CCCCN1C(=O)C(=O)c2cc(S(=O)(=O)N3CCC[C@H]3COC)cc(Br)c21`, the IC50 on Caspase-3 was found to be 46.9 nM; at Caspase-7, 3.3 nM.
Turning to `COC[C@@H]1CCCN1S(=O)(=O)c1cc(Br)c2c(c1)C(=O)C(=O)N2CCCF`, the IC50 on Caspase-3 came out at 81.4 nM; at Caspase-7 it was 20.1 nM.
The like results for `COC[C@@H]1CCCN1S(=O)(=O)c1cc(Br)c2c(c1)C(=O)C(=O)N2CCCCF` were, in that order, 31.5 nM and 5.95 nM.
In the case of `COC[C@@H]1CCCN1S(=O)(=O)c1cc(Br)c2c(c1)C(=O)C(=O)N2CCCCO`, the IC50 on Caspase-1 was > 500000 nM; on Caspase-3, 2.6 nM; on Caspase-6, > 500000 nM; at Caspase-7, 22.7 nM.
In the case of `COC[C@@H]1CCCN1S(=O)(=O)c1cc(Cl)c2c(c1)C(=O)C(=O)N2`, the IC50 on Caspase-1 was 500000 nM; at Caspase-3 it was > 500000 nM; at Caspase-6, > 500000 nM; on Caspase-7 it was > 500000 nM.
With `CCCCN1C(=O)C(=O)c2cc(S(=O)(=O)N3CCC[C@H]3COC)cc(Cl)c21`, the IC50 on Caspase-1 is 500000 nM; on Caspase-3, 57.7 nM; at Caspase-6, 500000 nM; at Caspase-7, 263 nM.
Take `COC[C@@H]1CCCN1S(=O)(=O)c1cc(Cl)c2c(c1)C(=O)C(=O)N2CCCCF`: the IC50 is 2590 nM on Caspase-1, 4.8 nM on Caspase-3, 500000 nM on Caspase-6 and 55.7 nM at Caspase-7.
Consider `COC[C@@H]1CCCN1S(=O)(=O)c1cc(F)c2c(c1)C(=O)C(=O)N2`, for which the IC50 is > 500000 nM on Caspase-1, > 500000 nM at Caspase-3, > 500000 nM at Caspase-6 and 6620 nM at Caspase-7.
Consider `CCCCN1C(=O)C(=O)c2cc(S(=O)(=O)N3CCC[C@H]3COC)cc(F)c21`, for which the IC50 at Caspase-1 is 9970 nM; on Caspase-3 it was 2.9 nM; at Caspase-6, 78900 nM; at Caspase-7, 9.7 nM.
Taken in the same sequence, the figures for `COC[C@@H]1CCCN1S(=O)(=O)c1cc(F)c2c(c1)C(=O)C(=O)N2CCCCF` were 7430 nM, 41 nM, 12900 nM and 39.3 nM.
For `COC[C@@H]1CCCN1S(=O)(=O)c1ccc2c(c1)C(=O)C(=O)N2`, the IC50 on Caspase-1 was > 500000 nM; on Caspase-6, 500000 nM.
